Shown are actives, neighbours in structure and some others; about 1.7% of the full set was active somewhere.
APJ ag – APJ receptor agonism; P35414; CHO-K1 APJ PathHunter beta-arrestin, luminescence; 0% DMSO wells, 100% apelin; activation, % at 20 µM; 330,000 tested, 0.11% active;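 active = activation more than six SD over the plate average, tested at 20 µM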;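 also: 0% = DMSO alone and 100% = apelin-13 at 10 nM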
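assay system = CHO-K1 APJ beta-arrestin complementation cell line | input = cell density 1000 per well | dosing = compound 20 µM once, DMSO 1% | timing = compound 90 min 25 °C, reagent 1 h | measured by = luminescence from split beta-galactosidase complementation, Galacton Star/Emerald II substrate | read-out basis = APJ agonist activity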
CCR6 antagonist – CCR6 (human) receptor antagonism. 340,000 tested, 0.49% active. CHO-K1 CCR6 PathHunter beta-arrestin, luminescence, CCL20-stimulated. AID 493098. P51684. inhibition, % at 20 µM;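 active = compounds whose inhibition of the agonist-driven luminescence signal at 20 µM reaches about 50%, limit read from the data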;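 also: cells stimulated with CCL20 at 14 nM final; plate controls were DMSO with CCL20 for no effect and DMSO without agonist for full effect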
CXCR6 block – inhibitors of human CXCR6 receptor; CHO-K1 PathHunter CXCR6 beta-arrestin, luminescence; inhibition, % at 20 µM; 360,000 tested, 0.36% active; O00574; in the data active = inhibition above about 34%, passing the limit was not always enough;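 also: antagonist mode with CXCL16 agonist at 10 nM final; 0% = 10 nM CXCL16 with DMSO and 100% = unstimulated wells without agonist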
Target sequence (O00574 whole entry, looked up): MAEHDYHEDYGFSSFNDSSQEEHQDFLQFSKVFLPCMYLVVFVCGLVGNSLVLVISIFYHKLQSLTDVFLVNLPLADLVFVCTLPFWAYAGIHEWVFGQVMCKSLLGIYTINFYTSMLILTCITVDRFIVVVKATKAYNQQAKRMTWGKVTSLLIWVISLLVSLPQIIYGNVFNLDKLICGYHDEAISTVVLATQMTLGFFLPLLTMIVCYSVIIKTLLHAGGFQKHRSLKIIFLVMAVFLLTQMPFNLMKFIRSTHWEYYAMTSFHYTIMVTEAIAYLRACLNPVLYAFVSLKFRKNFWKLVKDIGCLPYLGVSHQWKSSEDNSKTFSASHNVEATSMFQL
APJ antag – blocks the human apelin receptor APJ | CHO-K1 APJ beta-arrestin complementation, luminescence | inhibition, % at 20 µM | 330,000 tested, 0.32% active;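 active = inhibition above about 40% at 20 µM, limit read from the data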;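 also: cells challenged with 10 nM apelin-13 agonist together with compound; plate controls were apelin-13 plus DMSO wells for no effect and DMSO wells lacking apelin-13 for full effect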
Beta2AR agonist – activates human beta-2 adrenergic receptor causing internalization; Am2.2-beta2AR cells, FAP receptor internalization, flow cytometry; P07550; 340,000 tested, 0.43% active; AID 504454; response, % (test concentration not listed);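 active = response above a set limit, near 3 SD of response in nonfluorescent compounds, cut at about 42% in these data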
PfGluPho inh – PfG6PD (Plasmodium falciparum) enzyme inhibition; PfGluPho enzyme, NADPH resazurin-diaphorase fluorescence; inhibition, % at 20 µM; 350,000 tested, 0.78% active; AID 504690;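 active = inhibition reaching at least a set limit at 20 µM in the primary screen, cut at about 59% in these data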;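 also: 0% = DMSO wells with substrate and 100% = DMSO wells lacking glucose-6-phosphate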
APJ antag confirm – APJ receptor antagonism confirmation | shares compounds with APJ antag | APJ beta-arrestin recruitment, luminescence, antagonist mode | AID 2766 | inhibition, % at 20 µM | 950 tested, 66% active; in the data active = inhibition above about 50%
The depositor's hits bear a star.

CCOC(=O)C1=C(C)N=c2s/c(=C/c3cccc([N+](=O)[O-])c3O)c(=O)n2C1c1ccccc1 (stereo unspecified) was read as APJ ag -9, CCR6 antagonist 71*, CXCR6 block 33, APJ antag 50*, Beta2AR agonist 18, PfGluPho inh 56 and APJ antag confirm 99*.
`Cn1ncc(Cl)c1C(=O)N1CCN(C23CC4CC(CC(C4)C2)C3)CC1` gave APJ ag 7, CCR6 antagonist 7, CXCR6 block 3, APJ antag -32, Beta2AR agonist -1 and PfGluPho inh 3.
For COc1ccccc1NC(=O)C(C)OC(=O)C1COc2ccccc2O1 (stereo unspecified) the results were APJ ag -5, CCR6 antagonist 3, CXCR6 block -5, APJ antag 10, Beta2AR agonist 0 and PfGluPho inh -3.
`COc1cc([N+](=O)[O-])cc(/C=N/NC(=O)C(O)(c2ccccc2)c2ccccc2)c1O` gave APJ ag -7, CCR6 antagonist 37, CXCR6 block 29, APJ antag 47*, Beta2AR agonist 14, PfGluPho inh -35 and APJ antag confirm 29.
`COc1cc2cc(CCCOC(=O)CCC(=O)O)oc(=O)c2cc1OC` gave APJ ag -2, CCR6 antagonist -8, CXCR6 block -3, APJ antag 4, Beta2AR agonist 5 and PfGluPho inh -6.
Screening CC(=O)Nc1ccc(C(=O)O)cc1 returned APJ ag -5, CCR6 antagonist 3, CXCR6 block -5, APJ antag -1, Beta2AR agonist 5 and PfGluPho inh -12.
O=C(NN1C(=O)/C(=C/c2ccc(O)c(O)c2)SC1=S)c1ccccc1 was read as APJ ag -9, CCR6 antagonist 64*, CXCR6 block 52*, APJ antag 48*, Beta2AR agonist -39, PfGluPho inh -7 and APJ antag confirm 106*.
For CC(C)C[C@@H](CNCC(=O)[C@H](C)NC(=O)c1[nH]cnc1C(=O)N[C@@H](C)CN)NC(=O)c1nc[nH]c1C(=O)N[C@@H](C)C(=O)O the results were CCR6 antagonist -1, CXCR6 block 6, Beta2AR agonist -12 and PfGluPho inh 0.
`CCCc1cnc(Nc2nc(C(N)Cc3ccc(OC)cc3)cs2)nc1` (stereo unspecified) gave CXCR6 block -4.
COc1ccc(N(C(=O)C(C)C)S(=O)(=O)c2ccc3c(c2)n(C)c(=O)n3C)cc1 was read as APJ ag 0, CCR6 antagonist -3, CXCR6 block 3, APJ antag 26, Beta2AR agonist -6 and PfGluPho inh 14.
Screening O=C(CNc1ccccc1C(=O)O)c1ccccc1 returned APJ ag -14, CCR6 antagonist 79*, CXCR6 block 68*, APJ antag 41*, Beta2AR agonist 7, PfGluPho inh -12 and APJ antag confirm 149*.
`O=C(CCC(=O)Nc1ccc(Br)cc1)N/N=C/c1cc([N+](=O)[O-])ccc1O` gave APJ ag -9, CCR6 antagonist 65*, CXCR6 block 32, APJ antag 42*, Beta2AR agonist -2, PfGluPho inh -18 and APJ antag confirm 47.
For O=C(O)c1ccccc1N=Nc1c(O)[nH]c2ccc([N+](=O)[O-])cc12 the results were APJ ag -4, CCR6 antagonist 39, CXCR6 block 28, APJ antag 42*, Beta2AR agonist 7, PfGluPho inh -9 and APJ antag confirm 53*.
Screening COc1ccc(/C=C2/C(=O)N(c3ccccc3)N=C2C)cc1OC returned APJ ag 0, CCR6 antagonist 16, CXCR6 block 7, APJ antag 47*, Beta2AR agonist 8, PfGluPho inh 0 and APJ antag confirm 7.
For Cc1[nH]n(-c2ccccc2)c(=O)c1/C=N/O the results were APJ ag -3, CCR6 antagonist -16, CXCR6 block -1, APJ antag 1, Beta2AR agonist 3 and PfGluPho inh -13.
`COc1cccc(-c2cc(C(=O)N3CCN(C(=O)c4ccco4)CC3)[nH]n2)c1` gave APJ ag -1, CCR6 antagonist -4, CXCR6 block -4, APJ antag 19, Beta2AR agonist -4 and PfGluPho inh -15.
`COc1cccc(NC(=S)N/N=C2\CC3CCC2(C)C3(C)C)c1` (stereo unspecified) gave APJ ag -7, CCR6 antagonist 55*, CXCR6 block 40, APJ antag 41*, Beta2AR agonist 2, PfGluPho inh -1 and APJ antag confirm 79*.
`O=C(CN1c2ccccc2Sc2ccccc21)NNC(=S)Nc1ccc(Cl)cc1` gave APJ ag -13, CCR6 antagonist 28, CXCR6 block 14, APJ antag 51*, Beta2AR agonist 5, PfGluPho inh -21 and APJ antag confirm 70*.
Screening CCN1C(=O)C(=Cc2cccc(OC)c2Oc2ccc([N+](=O)[O-])cc2[N+](=O)[O-])SC1=S returned APJ ag -7, CCR6 antagonist 60*, CXCR6 block 42*, APJ antag 50*, Beta2AR agonist 23, PfGluPho inh -1 and APJ antag confirm 71*.
COc1ccc(-c2c3c(nc4sc(C(=O)Nc5cc(C)on5)c(N)c24)CCC3)cc1 was read as APJ ag -17, CCR6 antagonist 9, CXCR6 block 10, APJ antag 55*, Beta2AR agonist 4, PfGluPho inh 23 and APJ antag confirm 30.
`CC1CCc2[nH]c3ccc(C(=O)N(C)CC(=O)Nc4ccc(F)cc4)cc3c2C1` (stereo unspecified) gave APJ ag 6, CCR6 antagonist -7, CXCR6 block 3, APJ antag 0, Beta2AR agonist -3 and PfGluPho inh -1.
`CC(C)(C)OC(=O)N1CCC[C@H]1c1nnc(SCC(=O)Nc2ccc(Br)cc2)o1` gave APJ ag -9, CCR6 antagonist 47, CXCR6 block 36*, APJ antag 55*, Beta2AR agonist 4, PfGluPho inh -1 and APJ antag confirm 72*.
CCOC(=O)C(C(=O)OCC)c1cc(Br)c2noc3c2c1C(=O)c1ccccc1-3 was read as APJ ag -4, CCR6 antagonist 83*, CXCR6 block 78*, APJ antag 41*, Beta2AR agonist inactive, PfGluPho inh 84* and APJ antag confirm 105*.
`COc1cc(C(=O)NC(=S)N(C)Cc2ccccc2)cc(OC)c1OC` gave APJ ag -6, CCR6 antagonist 9, CXCR6 block 5, APJ antag 5, Beta2AR agonist 2 and PfGluPho inh -7.
CCOc1cccc(/C=C/c2ccc3cccc(O)c3n2)c1OC was read as APJ ag -9, CCR6 antagonist 31, CXCR6 block 24, APJ antag 43*, Beta2AR agonist 9, PfGluPho inh 19 and APJ antag confirm 72*.
For Cc1[nH]n(-c2ccccc2)c(=O)c1C(c1ccc(O)c([N+](=O)[O-])c1)c1c(C)[nH]n(-c2ccccc2)c1=O the results were APJ ag -4, CCR6 antagonist 45, CXCR6 block 21, APJ antag 40*, Beta2AR agonist 20, PfGluPho inh -23 and APJ antag confirm 41.
For COc1cc(COc2ccc3c(C)c(CC(=O)O)c(=O)oc3c2C)cc(OC)c1OC the results were APJ ag -1, CCR6 antagonist 6, CXCR6 block 2, APJ antag 5, Beta2AR agonist -8 and PfGluPho inh 2.

Compound activity from PubChem.
